ChEMBL document CHEMBL1148634 (J Med Chem, 2006)
The source made the active and inactive calls. The calls are words filed in the database; no cut-off is given here.

How the values were obtained:
[1] = target: T1, Melatonin receptor type 1A (Homo sapiens, UniProt P48039); assay: Displacement of 2-[125I]iodomelatonin from human recombinant MT1 receptor expressed in NIH3T3 cells; type: cell-based
[2] = target: T2, Melatonin receptor type 1B (Homo sapiens, UniProt P49286); assay: Displacement of 2-[125I]iodomelatonin from human recombinant MT2 receptor expressed in NIH3T3 cells; type: cell-based
T2 sequence (P49286 whole entry): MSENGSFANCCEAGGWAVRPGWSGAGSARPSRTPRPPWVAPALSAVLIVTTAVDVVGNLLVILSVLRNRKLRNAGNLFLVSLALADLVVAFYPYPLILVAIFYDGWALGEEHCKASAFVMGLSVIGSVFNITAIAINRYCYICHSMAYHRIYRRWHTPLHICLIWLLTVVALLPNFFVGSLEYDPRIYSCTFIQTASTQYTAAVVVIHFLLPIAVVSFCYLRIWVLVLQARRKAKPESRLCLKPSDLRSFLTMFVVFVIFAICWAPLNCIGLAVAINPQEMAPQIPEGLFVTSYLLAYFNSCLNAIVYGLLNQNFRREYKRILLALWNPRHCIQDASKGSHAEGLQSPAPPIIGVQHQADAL

[3] = target: T3, Melatonin receptor type 1B (Homo sapiens) (UniProt P49286); assay: Activity at MT2 receptor expressed in NIH3T3 cells assessed as inhibition of forskolin-stimulated cAMP synthesis; type: functional, cell-based; conditions: filed as agonist
T3 sequence (whole entry): T2 sequence (P49286 whole entry)
Method in brief: (§1)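 NIH 3T3 cells stably expressing cloned human MT1 or MT2 receptors were pretreated with IBMX (25 µM, 10 min), then given forskolin (1 µM, 10 min) with or without test agent. Cyclic AMP was measured in duplicate by radioimmunoassay for each cell sample. Data are mean ± SEM of quadruplicate cell samples.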

[4] = test system: Melanophore; assay: Antagonist activity in Xenopus laevis melanophore assessed as potency for pigment aggregation at 10 uM; type: functional, cell-based
Method in brief: (§2)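 Antagonism of the pigment aggregation response was tested on a clonal Xenopus laevis melanophore line.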

[5] = target: T1, Melatonin receptor type 1A; assay: Activity at MT1 receptor expressed in NIH3T3 cells assessed as inhibition of forskolin-stimulated cAMP synthesis; type: functional, cell-based; conditions: filed as agonist; method in brief: as §1
[6] = test system: Melanophore; assay: Agonist activity in Xenopus laevis melanophore assessed as potency for pigment aggregation; type: functional, cell-based
Method in brief: (§3)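 A clonal Xenopus laevis melanophore line was grown in 96-well plates, and medium was switched to 0.7 × L-15 18 h before testing. Initial absorbance at 630 nm was read, analogue was added, and final absorbance was read after 60 min. Response was the fractional change 1 − (Af/Ai).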

[7] = test system: Melanophore; assay: Agonist activity in Xenopus laevis melanophore assessed as potency for pigment aggregation at 10 uM; type: functional, cell-based; method in brief: as §3
[8] = test system: Melanophore; assay: Antagonist activity in Xenopus laevis melanophore assessed as potency for pigment aggregation; type: functional, cell-based; method in brief: as §2
[9] = test system: Melanophore; assay: Potency for pigment aggregation in Xenopus laevis melanophore at 10 uM relative to melatonin; type: functional
[10] = target: T1, Melatonin receptor type 1A; assay: Activity at MT1 receptor expressed in NIH3T3 cells assessed as inhibition of forskolin-stimulated cAMP synthesis at 10 uM; type: functional, cell-based; method in brief: as §1
[11] = target: T1, Melatonin receptor type 1A; assay: Activity at MT1 receptor expressed in NIH3T3 cells assessed as inhibition of […] cAMP synthesis at 10 uM; type: functional, cell-based; conditions: filed as antagonist
Method in brief: (§4)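 Antagonism was tested in NIH 3T3 cells expressing human MT1. […] Cyclic AMP was measured in duplicate by radioimmunoassay. Data are mean ± SEM of quadruplicate cell samples.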

[12] = target: T1, Melatonin receptor type 1A; assay: Activity at MT1 receptor expressed in NIH3T3 cells assessed as inhibition of […] cAMP synthesis; type: functional, cell-based; conditions: filed as antagonist; method in brief: as §4
[13] = target: T1, Melatonin receptor type 1A; assay: Activity at MT1 receptor expressed in NIH3T3 cells assessed as inhibition of forskolin-stimulated cAMP synthesis at 1 uM; type: functional, cell-based; method in brief: as §1
[14] = Xenopus laevis, Melanophore, read-out: EC50

T1 sequence (P48039 whole entry): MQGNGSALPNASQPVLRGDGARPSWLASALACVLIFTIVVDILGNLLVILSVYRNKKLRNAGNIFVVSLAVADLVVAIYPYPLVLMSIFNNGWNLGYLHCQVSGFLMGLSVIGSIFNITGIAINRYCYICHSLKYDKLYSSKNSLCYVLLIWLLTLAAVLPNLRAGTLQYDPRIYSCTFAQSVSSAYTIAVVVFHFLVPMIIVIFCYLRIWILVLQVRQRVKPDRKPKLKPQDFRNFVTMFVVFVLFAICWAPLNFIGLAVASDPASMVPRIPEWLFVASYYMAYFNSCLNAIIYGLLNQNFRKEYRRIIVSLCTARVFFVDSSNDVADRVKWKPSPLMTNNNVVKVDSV

Ki [1] [nM]	Ki [2] [nM]	EC50 [6, 14] [nM]	IC50 [8] [nM]	Compound	Activity [4]	further results
8.51	0.74	1	–	CCCC(=O)NCC(C)(C)c1cn(C)c2ccc(OC)cc12	inactive	Activity [3]: Agonist; Activity [5]: Agonist
302	102	–	811	CCC(=O)NCC1(c2cn(C)c3ccc(OC)cc23)CCCC1	–	Activity [7]: inactive
4.27	0.47	1	–	CCCC(=O)NCC(C)c1cn(C)c2ccc(OC)cc12 (configuration not stated)	inactive	–
714	3770	–	> 10000	COc1ccc2c(c1)c(C1(CNC(=O)C3CCC3)CCC1)cn2C	–	Activity [7]: inactive; EC50 ([6]; melanophore): Not Active
11.5	1.29	6.31	–	COc1ccc2c(c1)c(C(C)(C)CNC(C)=O)cn2C	inactive	–
617	1440	–	3440	Cn1cc(C2(CNC(=O)C3CC3)CCC2)c2ccccc21	–	EC50 ([6]; melanophore): Not Active
212	7.5	1.7	–	CCCC(=O)NCC1(c2cn(C)c3ccc(OC)cc23)CC1	inactive	Activity [3]: Agonist; Activity [5]: Agonist
–	0.41	–	–	COc1ccc2c(c1)c(C(C)CNC(C)=O)cn2C (stereo in doubt; 6a) [listing 1 of 2 here]	–	EC50 ([6]; melanophore, read-out: EC50): 1.72 nM
1.12	2.75	0.0072	–	COc1ccc2[nH]cc(C(C)(C)CNC(C)=O)c2c1	inactive	Activity [3]: Agonist; Activity [5]: Agonist
1.67	2.94	0.049	–	COc1ccc2[nH]cc(C(C)CNC(C)=O)c2c1 (configuration not stated)	inactive	–
–	–	–	–	COc1ccc2c(c1)c(C(C)CNC(C)=O)cn2C (single isomer, unassigned; (+)) [listing 1 of 2 here]	inactive	–
170	33.1	57.5	–	COc1ccc2c(c1)c(C(C)(C)CNC(=O)C1CCC1)cn2C	inactive	–
–	0.27	–	–	COc1ccc2c(c1)c(C(C)CNC(C)=O)cn2C (stereo in doubt; (-)6a) [listing 1 of 2 here]	–	EC50 ([6]; melanophore, read-out: EC50): 10.8 nM
34	4.4	980	826	CCC(=O)NCC1(c2cn(C)c3ccc(OC)cc23)CCC1	–	Activity [9]: 20%
2190	1260	–	1250	CC(=O)NCC1(c2cn(C)c3ccccc23)CCC1	–	EC50 ([6]; melanophore): Not Active
176	90	10.5	–	COc1ccc2c(c1)c(C1(CNC(C)=O)CC1)cn2C	inactive	–
148	66.1	–	628	COc1ccc2c(c1)c(C1(CNC(C)=O)CCCC1)cn2C	–	Activity [7]: inactive
468	257	–	1180	COc1ccc2c(c1)c(C1(CNC(=O)C3CC3)CCCC1)cn2C	–	Activity [7]: inactive
–	–	0.063	–	COc1ccc2[nH]cc(CCNC(C)=O)c2c1 [MELATONIN]	inactive	–

Ki [1] [nM]	Ki [2] [nM]	EC50 [6, 14] [nM]	IC50 [8] [nM]	Compound	Activity [4]	further results
86	39	6.8	–	CCC(=O)NCC1(c2cn(C)c3ccc(OC)cc23)CC1	inactive	–
307	138	–	2070	COc1ccc2c(c1)c(C1(CNC(=O)C3CC3)CCC1)cn2C	–	Activity [7]: inactive
–	0.5	–	–	COc1ccc2c(c1)c(C(C)CNC(C)=O)cn2C (single isomer, unassigned; (+)) [listing 2 of 2 here]	–	EC50 ([6]; melanophore, read-out: EC50): 0.98 nM
479	407	–	1770	COc1ccc2c(c1)c(C1(CNC(=O)C3CCC3)CCCC1)cn2C	–	Activity [7]: inactive
483	72	1010	637	COc1ccc2c(c1)c(C1(CNC(C)=O)CCC1)cn2C	–	Activity [9]: 8%
589	85.1	–	1640	CCCC(=O)NCC1(c2cn(C)c3ccc(OC)cc23)CCCC1	–	Activity [10]: inactive; Activity [11]: Antagonist; Activity [7]: inactive
116	57.4	2.56	–	CCCC(=O)NCC1(c2c[nH]c3ccc(OC)cc23)CCC1	inactive	Activity [3]: Agonist; Activity [5]: Agonist
10.6	0.86	2	–	CCCC(=O)NCC1(c2cn(C)c3ccc(OC)cc23)CCC1	inactive	Activity [12]: Antagonist; Activity [9]: 92%; Activity [13]: inactive
4.9	1.02	3.72	–	CCC(=O)NCC(C)c1cn(C)c2ccc(OC)cc12 (configuration not stated)	inactive	–
1510	1050	–	1150	CCC(=O)NCC1(c2cn(C)c3ccccc23)CCC1	–	EC50 ([6]; melanophore): Not Active
493	62.2	–	> 10000	COc1ccc2[nH]cc(C3(CNC(=O)C4CCC4)CCC3)c2c1	–	Activity [7]: inactive
57.8	28.9	–	2500	COc1ccc2[nH]cc(C3(CNC(=O)C4CC4)CCC3)c2c1	–	Activity [7]: inactive
–	–	–	–	COc1ccc2c(c1)c(C(C)CNC(C)=O)cn2C (stereo in doubt; 6a) [listing 2 of 2 here]	inactive	–
65.7	32	0.99	–	CCC(=O)NCC1(c2c[nH]c3ccc(OC)cc23)CCC1	inactive	–
724	1740	–	3030	CCCC(=O)NCC1(c2cn(C)c3ccccc23)CCC1	–	EC50 ([6]; melanophore): Not Active
6.03	1.15	1.26	–	CCC(=O)NCC(C)(C)c1cn(C)c2ccc(OC)cc12	inactive	–
–	–	–	–	COc1ccc2c(c1)c(C(C)CNC(C)=O)cn2C (stereo in doubt; (-)6a) [listing 2 of 2 here]	inactive	–
8.2	3.3	1.67	–	COc1ccc2[nH]cc(C3(CNC(C)=O)CCC3)c2c1	inactive	–
